Assay results gathered from unrelated publications.
Each line is one published result; the experiments were not run side by side.
Target: Serine/threonine-protein kinase N2 (PKN2, Homo sapiens, UniProt Q16513)

Compound | test | system | setting | measurement | value
O=C(Nc1cnn(-c2csc(C(=O)NC3COC3)c2)c1)Nc1ccccc1Cl | enzyme activity, inhibitor |  | 5 µM | remaining activity | 112%
O=C(NS(=O)(=O)c1ccc(NCC2CCOCC2)c([N+](=O)[O-])c1)c1ccc(N2CCN(Cc3ccc(C(F)(F)F)cc3-c3ccc(Cl)cc3)CC2)cc1Oc1cnc2[nH]ccc2c1 | cell-free assay, competition with immobilised ligand |  | 1 µM | remaining binding | 93%
O=C1NC(=O)c2cc(Nc3ccc(F)cc3)c(Nc3ccc(F)cc3)cc21 | cell-free assay |  | 0.5 µM | remaining signal | 102%
Cc1ccc(NC(=O)c2ccc(C)c(C(F)(F)F)c2)cc1C#Cc1nn(C2CCC(O)CC2)c2ncnc(N)c12 (stereo not shown) | cell-free assay |  | 10 µM | remaining signal | 97%
CCC(=O)N[C@H]1CC[C@@H](C(=O)N(C)c2ccc(-c3nc4ccccc4o3)cc2)C1 | cell-free assay, competition with immobilised ligand |  | 1 µM | remaining binding | 100%
CN(c1ncccc1CNc1nc(Nc2ccc3c(c2)CC(=O)N3)ncc1C(F)(F)F)S(C)(=O)=O | enzyme activity, inhibitor |  | 1 µM | inhibition | 47%
CCCOc1ccc(OC)c(F)c1C(=O)c1ccc(C(=O)N[C@@H]2CNC[C@H]2NC(=O)c2ccc3[nH]ncc3c2)cc1 | enzyme activity, inhibitor |  | 10 µM | remaining activity | -1%
COc1cc(Cl)c(C(=O)N[C@@H](CN[C@H]2CC[C@@H](N)CC2)Cc2ccc(C#N)cc2)cc1-c1ccc(CN[C@H](C)c2ccc(C)cc2)o1 | enzyme activity, inhibitor |  | 1 µM | remaining activity | 102%
CC(C)(O)[C@H]1CC[C@H](Nc2ccc3ncc(-c4cccc(C(F)(F)F)c4)n3n2)CC1 | enzyme activity, inhibitor |  | 1 µM | remaining activity | 95.9%
COc1cc(Nc2cnc(C#N)c(O[C@H](C)CN(C)C)n2)ncc1-c1cnn(C)c1 | enzyme activity, inhibitor, radiometric |  | 10 µM | remaining activity | 86%
CCN1CCN(Cc2ccc(NC(=O)c3ccc(C)c(Oc4ccnc5[nH]ccc45)c3)cc2C(F)(F)F)CC1 | target engagement in cells, inhibitor, chemoproteomics | Huh-7 | 10 µM | inhibition | -10.5%
Cc1cnc(NC2CCOCC2)nc1-n1cnc(C(=O)NC(CN)c2cc(F)cc(Cl)c2)c1 (stereo not shown) | enzyme activity, inhibitor, radiometric |  | 1 µM | remaining activity | 63%
CCN(CC)c1ccc(C2=NNC(=O)CC2C)cc1[N+](=O)[O-] (stereo not shown) | enzyme activity, inhibitor |  | 10 µM | remaining activity | 94%
Nc1nc(NC2CCCCC2)sc1C(=O)c1ccccc1 | enzyme activity, inhibitor |  | 10 µM | remaining activity | 98%
CN(C)c1ncnc(-c2ccc3nc(Nc4cc(CN5CCN(C(=O)CC(F)(F)F)CC5)ccn4)[nH]c3c2)c1Cl | cell-free assay, competition with immobilised ligand |  | 1 µM | remaining binding | 85%
Cc1ccc(Nc2nccc(N(C)c3ccc4c(C)n(C)nc4c3)n2)cc1S(N)(=O)=O | enzyme activity, inhibitor |  | 10 µM | inhibition | 34%
Cc1ccc(NC(=O)c2ccc(CN3CCN(C)CC3)cc2)cc1Nc1nc(-c2cccnc2)cs1 | cell-free assay |  | 0.5 µM | remaining signal | 108%

Compound | test | system | setting | measurement | value
FC(F)c1nc2ccccc2n1-c1nc(N2CCOCC2)nc(N2CCOCC2)n1 | enzyme activity, inhibitor |  | 10 µM | remaining activity | 82%
CCS(=O)(=O)c1cc2cc(C[C@@](O)(CC(C)(C)c3ccc(F)cc3C(N)=O)C(F)(F)F)[nH]c2cn1 | cell-free assay, competition with immobilised ligand |  | 1 µM | remaining binding | 85%
CNCc1ccc(-c2cc(-c3nc(-c4ccc(S(=O)(=O)C(C)C)cc4)cnc3N)on2)cc1 | enzyme activity, inhibitor |  | 0.4 µM | inhibition | 59%
CNC(=O)c1cc(Oc2ccc(NC(=O)Nc3ccc(Cl)c(C(F)(F)F)c3)cc2)ccn1 | enzyme activity, inhibitor |  | 0.3 µM | inhibition | 10%
CC(C)(C)C(=O)c1sc(NC2CCCCC2)nc1N | enzyme activity, inhibitor |  | 10 µM | remaining activity | 95%
Cn1c2c(Cl)c(Cl)ccc2c2cc[nH]c(=O)c21 | thermal stability, DSF |  | 10 µM | ΔTm | 1.3 °C
c1ccc(CNc2nc(N3CCOc4ccccc43)nc3c2CCCC3)cc1 | target engagement in cells, inhibitor, chemoproteomics |  | 20 mM | inhibition | 9.1%
CN1CC(Oc2cnc(C#N)cc2-c2ccn3nc(NC(=O)C4CC4)cc3c2)C1 | enzyme activity, inhibitor |  | 1 µM | inhibition | 15%
CCCOc1ccc([C@H]2[C@H](C(=O)O)[C@@H](c3ccc4c(c3)OCO4)CN2CC(=O)Nc2c(CC)cccc2CC)cc1 | cell-free assay, competition with immobilised ligand |  | 1 µM | remaining binding | 100%
CN1CCC2(CC1)NC(=O)c1c(c3ccc(Cl)c(Cl)c3n1C)C2C#N (racemic) | thermal stability, DSF |  | 10 µM | ΔTm | 2.5 °C
CCCCN(CCCC)C(=O)CN1C[C@H](c2cc(OC)c3c(c2)OCO3)[C@@H](C(=O)O)[C@@H]1CC(C)(C)CCC | cell-free assay, competition with immobilised ligand |  | 1 µM | remaining binding | 100%
COc1cc(-c2cc(-c3ccc(N4CCNCC4)cc3)cnc2C)cc(OC)c1OC | enzyme activity, inhibitor |  | 0.1 µM | inhibition | 4%
O=S(=O)(c1cccc2cnccc12)N1CCCNCC1 | cell-free assay |  | 0.5 µM | remaining signal | 103%
CO[C@H]1CC[C@H](CNc2ccc(S(=O)(=O)NC(=O)c3ccc(N4CCN(CC5=C(c6ccc(Cl)cc6)CC(C)(C)CC5)CC4)cc3Oc3cnc4[nH]ccc4c3)cc2[N+](=O)[O-])CC1 | cell-free assay, competition with immobilised ligand |  | 1 µM | remaining binding | 97%
CC(C)(C)c1nc2c(s1)c1nc(N)ncc1c1ccc(NS(=O)(=O)c3c(F)cccc3F)c(F)c12 | enzyme activity, inhibitor, radiometric |  | 1 µM | remaining activity | 91%
COc1ccc2c(O[C@@H]3C[C@H]4C(=O)N[C@]5(C(=O)O)CC5/C=C\CCCCC[C@H](NC(=O)OC5CCCC5)C(=O)N4C3)cc(-c3csc(NC(=O)C(C)C)n3)nc2c1C (stereo partly shown) | cell-free assay, competition with immobilised ligand |  | 1 µM | remaining binding | 67%
CCN(CC)CCNC(=O)c1c(C)[nH]c(/C=C2\C(=O)Nc3ccc(F)cc32)c1C | enzyme activity, inhibitor |  | 0.3 µM | inhibition | 24%
